Test results taken from ChEMBL document CHEMBL4811233, “Synthesis, Structure-Activity Relationships, and Antiviral Activity of Allosteric Inhibitors of Flavivirus NS2B-NS3 Protease” (J Med Chem, 2021).

What was measured:
Nonstructural protein 3 = Nonstructural protein 3 (Zika virus, UniProt A0A024AXB9); assay: Inhibition Zika virus NS2B (47 to 95 residues)/NS3 (1 to 170 residues) protease expressed in Escherichia coli BL21 using 7-amino-4-methylcoumarin as substrate by fluorescence assay
Outline: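 Single-chain NS2B(47–95)–Gly4-Ser-Gly4–NS3(1–170) enzyme at 1 nM in 20 mM HEPES pH 7.3 with 0.05% Triton X-100. Compound (1 nM–10 µM, triplicate) is preincubated 10 min before adding Bz-Nle-Lys-Lys-Arg-AMC at 20 µM. Fluorescence (Ex 360/Em 460 nm) is read every 30 s. IC50 comes from dose-response fitting of initial velocities, 3 independent experiments with SD.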

Vero = assay: Cytotoxicity against African green monkey Vero cells assessed as inhibition of proliferation at 10 uM by MTT assay; format: cell-based; details: chlorocebus sabaeus
U-87 MG = assay: Cytotoxicity against human U87 cells assessed as inhibition of proliferation at 10 uM by MTT assay; format: cell-based; details: u-87mg atcc

Sequence of Nonstructural protein 3 (A0A024AXB9 whole entry, the tested form may be a part): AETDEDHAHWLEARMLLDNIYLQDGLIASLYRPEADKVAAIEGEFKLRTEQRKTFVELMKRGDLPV

| Compound | IC50 (Nonstructural protein 3) | Activity (Vero) | Activity (U-87 MG) |
| --- | --- | --- | --- |
| COc1cc(-c2ncc(OCC3CCNCC3)nc2-c2ccc(-c3ccsc3)cc2)ccc1C(N)=O | 4.7 µM |  |  |
| CN(C)Cc1ccc(-c2nc(OCC3CCNCC3)cnc2-c2ccc(O)cc2)cc1 | 20.5 µM |  |  |
| NCc1ccc(-c2ncc(OCC3CCNCC3)nc2-c2cccc3[nH]cnc23)cc1 | 1.6 µM |  |  |
| CC(=O)NCc1ccc(-c2ncc(OCC3CCNCC3)nc2-c2ccc(CN)cc2)cc1 | 30 µM |  |  |
| NCc1ccc(-c2ncc(OC3CCNCC3)nc2-c2ccc(-c3ccoc3)cc2)cc1 | 1.6 µM |  |  |
| NCc1ccc(-c2ncc(OCC3CCNCC3)nc2-c2ccc(-n3ccnn3)cc2)cc1 | > 10 µM |  |  |
| NCc1ccc(-c2ncc(OCC3CCNCC3)nc2-c2ccc(-c3ccoc3)cc2CO)cc1 | > 10 µM | Non-Toxic | Non-Toxic |
| CN(C)Cc1ccc(-c2ncc(OCC3CCNCC3)nc2-c2ccc(CN(C)C)cc2)cc1 | 0.39 µM |  |  |
| NCc1ccc(-c2ncc(NCC3CCNCC3)nc2-c2ccc(-c3ccoc3)cc2F)cc1 | 2.3 µM |  |  |
| NCc1ccc(-c2ncc(OCCC3CCNCC3)nc2-c2ccc(-c3ccoc3)cc2)cc1 | 1.3 µM |  |  |
| NCc1ccc(-c2ncc(OCC3CCNCC3)nc2-c2ccc(CN)c(F)c2)cc1 | > 50 µM |  |  |
| NCc1ccc(-c2ncc(OCc3ccccc3)nc2-c2ccc(-c3ccoc3)cc2)cc1 | 3.2 µM |  |  |
| NC(=O)c1ccc(-c2ncc(OCC3CCNCC3)nc2-c2ccc(-c3ccoc3)cc2)cc1F | 2.3 µM |  |  |
| NCc1ccc(-c2ncc(OCC3CCNCC3)nc2-c2ccc(C(=O)N3CCCC3)cc2)cc1 | 13 µM | Non-Toxic | Non-Toxic |
| NCc1ccc(-c2ncc(OCC3CCNCC3)nc2-c2ccc(CN)cc2)cc1 | 0.62 µM |  |  |
| OCc1ccc(-c2ncc(OCCC3CCNCC3)nc2-c2ccc(CO)cc2)cc1 | 2.1 µM |  |  |
| NCc1ccc(-c2ncc(OCC3CCNCC3)nc2-c2ccc(C3CCCCC3)cc2)cc1 | 16.2 µM | Non-Toxic | Non-Toxic |
| NCc1ccc(-c2nc(OCC3CCNCC3)c3nccn3c2-c2ccc(CN)cc2)cc1 | 9.3 µM |  |  |
| NCc1ccc(-c2nc(OCCC3CCNCC3)cnc2-c2ccncc2)cc1 | 1.7 µM |  |  |
| CN(C)Cc1ccc(-c2ncc(OCC3CCNCC3)nc2-c2ccc(-c3ccoc3)cc2)cc1 | 6.1 µM |  |  |
| NCc1cccc(-c2ncc(OCC3CCNCC3)nc2-c2ccc(-c3ccoc3)cc2)c1 | 2.9 µM |  |  |

| Compound | IC50 (Nonstructural protein 3) | Activity (Vero) | Activity (U-87 MG) |
| --- | --- | --- | --- |
| NCc1ccc(-c2ncc(OCC3CCNCC3)nc2-c2ccc(C3CCNCC3)cc2)cc1 | 3.1 µM | Non-Toxic | Non-Toxic |
| COc1cc(-c2ccoc2)ccc1-c1nc(OCC2CCNCC2)cnc1-c1ccc(CN)cc1 | 1.9 µM | Non-Toxic | Non-Toxic |
| Cc1cc(CN)ccc1-c1ncc(OCC2CCNCC2)nc1-c1ccc(-c2ccoc2)cc1 | 2.6 µM |  |  |
| OCc1ccc(-c2ncc(OCC3CCNCC3)nc2-c2ccc(CO)cc2)cc1 | 0.51 µM |  |  |
| NCc1ccc(-c2ccc(NCC3CCNCC3)nc2-c2ccc(CN)cc2)cc1 | 3.7 µM |  |  |
| ONCc1ccc(-c2ncc(OCC3CCNCC3)nc2-c2ccc(-c3ccoc3)cc2)cc1 | 1.2 µM |  |  |
| NCc1ccc(-c2ncc(OCC3CCNCC3)nc2-c2ccc(N3CCOCC3)cc2)cc1 | > 10 µM | Non-Toxic | Non-Toxic |
| COc1cc(-c2nc(OCC3CCNCC3)cnc2-c2ccc(CN)cc2)ccc1-c1ccoc1 | 8 µM | Non-Toxic | Non-Toxic |
| CN(C)Cc1ccc(-c2nc(OCC3CCNCC3)cnc2-c2cccnc2)cc1 | 9.9 µM |  |  |
| NCc1ccc(-c2ncc(OCCC3CCNCC3)nc2-c2ccc(CN)cc2)cc1 | > 10 µM |  |  |
| NCc1ccc(-c2nc(OCC3CCNCC3)cnc2-c2ccncc2)cc1 | 0.32 µM |  |  |
| Cc1cc(-c2ccoc2)ccc1-c1nc(OCC2CCNCC2)cnc1-c1ccc(CN)cc1 | 17.1 µM | Non-Toxic | Non-Toxic |
| CNCCOc1cnc(-c2ccc(CN)cc2)c(-c2ccc(-c3ccoc3)cc2)n1 | 2.1 µM |  |  |
| CC(=O)OCc1ccc(-c2ncc(OCC3CCNCC3)nc2-c2ccc(COC(C)=O)cc2)cc1 | > 10 µM |  |  |
| NCc1ccc(-c2ncc(OCC3CCNCC3)nc2-c2ccc(-n3cc(CO)nn3)cc2)cc1 | > 10 µM |  |  |
| NCc1ccc(-c2ncc(OCC3CCNCC3)nc2-c2ccc(-c3ccoc3)cc2F)cc1 | 8.4 µM | Non-Toxic | Non-Toxic |
| NCc1ccc(-c2ncc(OCC3CCNCC3)nc2-c2ccc(N3CCCCC3)cc2)cc1 | > 10 µM | Non-Toxic | Non-Toxic |
| NCCCOc1cnc(-c2ccc(CN)cc2)c(-c2ccc(-c3ccoc3)cc2)n1 | 1.3 µM |  |  |
| NCc1ccc(-c2ncc(NCC3CCNCC3)nc2C(=O)Nc2ccc(-c3ccoc3)cc2)cc1 | 1.1 µM |  |  |
| NCc1ccc(-c2ncc(OCC3CCNCC3)nc2-c2ccc(N3CCCC3)cc2)cc1 | 2.5 µM | Non-Toxic | Non-Toxic |
| Cc1cc(-c2nc(OCC3CCNCC3)cnc2-c2ccc(CN)cc2)ccc1-c1ccoc1 | 10.6 µM | Non-Toxic | Non-Toxic |

| Compound | IC50 (Nonstructural protein 3) | Activity (Vero) | Activity (U-87 MG) |
| --- | --- | --- | --- |
| NCc1ccc(-c2nc(N)c(OCC3CCNCC3)nc2-c2ccc(CN)cc2)cc1 | 2.1 µM |  |  |
| NCc1ccc(-c2ncc(OCCN3CCNCC3)nc2-c2ccc(CN)cc2)cc1 | > 10 µM |  |  |
| c1cc(-c2ccc(-c3ncc(OCC4CCNCC4)nc3-c3ccc(-c4ccoc4)cc3)cc2)co1 | 1 µM |  |  |
| NCc1ccc(-c2nc(N3CCC[C@@H](N)C3)c3nccn3c2-c2ccc(CN)cc2)cc1 | 3.5 µM |  |  |
| Cc1noc(C)c1-c1ccc(-c2nc(OCC3CCNCC3)cnc2-c2ccc(CN)cc2)cc1 | > 10 µM |  |  |
| NCc1ccc(-c2ncc(OCC3CCNCC3)nc2-c2ccc(C3CCOC3)cc2)cc1 (stereo not given) | 0.59 µM | Non-Toxic | Non-Toxic |
| CC(=O)NCc1ccc(-c2ncc(OCC3CCNCC3)nc2-c2ccc(CNC(C)=O)cc2)cc1 | > 10 µM |  |  |
| NCc1ccc(-c2ncc(OCC3CCNCC3)nc2-c2ccc(C(=O)N3CCCCC3)cc2)cc1 | 3.5 µM | Non-Toxic | Non-Toxic |
| Cc1noc(C)c1-c1nc(OCC2CCNCC2)cnc1-c1ccc(CN)cc1 | 11.1 µM |  |  |
| NCc1ccc(-c2nc(OCC3CCNCC3)cnc2-c2ccc(O)cc2)cc1 | 8.1 µM |  |  |
| CN(C)Cc1ccc(-c2nc(OCC3CCNCC3)cnc2-c2ccc(-c3ccoc3)cc2)cc1 | 1.8 µM |  |  |
| NCc1ccc(-c2nc(N3CC[C@H](N)C3)c3nccn3c2-c2ccc(CN)cc2)cc1 | 19.3 µM |  |  |
| NCc1ccc(-c2ncc(OCC3CCNCC3)nc2-c2ccc(C3=CCNCC3)cc2)cc1 | 2.9 µM | Non-Toxic | Non-Toxic |
| NCc1ccc(-c2ncc(OCC3CCNCC3)nc2-c2cccc(C3CCOC3)c2)cc1 (stereo not given) | > 10 µM | Non-Toxic | Non-Toxic |
| Ic1ccc(-c2ncc(OCC3CCNCC3)nc2-c2ccc(I)cc2)cc1 | 0.52 µM |  |  |
| NCc1ccc(-c2ncc(OCC3CCNCC3)nc2-c2ccc(C(=O)N3CCOCC3)cc2)cc1 | > 10 µM | Non-Toxic | Non-Toxic |
| Ic1ccc(-c2ncc(OCCCC3CCNCC3)nc2-c2ccc(I)cc2)cc1 | > 10 µM |  |  |
| COc1cc(CN)ccc1-c1nc(OCC2CCNCC2)cnc1-c1ccncc1 | 3.5 µM |  |  |
| NCc1ccc(-c2nc(OCCN3CCNCC3)cnc2-c2ccc(-c3ccoc3)cc2)cc1 | 1.8 µM |  |  |
